# ChEMBL document CHEMBL1127509, “Antitumor agents. 152. In vitro inhibitory activity of etoposide derivative NPF against human tumor cell lines and a study of its conformation by X-ray crystallography, molecular modeling, and NMR spectroscopy” (1994)
# What was measured:
# Tumor Cell line [1] = assay: Tested for in vitro inhibitory activity against drug concentration causing 50% cell death inhibition in 56 human tumor cell lines derived from colon cancer in test 4; log10 LC50; type: functional; conditions: read-out: Log LC50 (the source's name) (converted)
# In short: (§1)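 NCI 56-line human tumour panel screen. Cells were seeded in 96-well plates on day 0, mostly at 20 000 cells/well, and preincubated 24 h without drug. Drug was then added at five 10-fold dilutions for a further 48 h. Cells were fixed in situ and stained with SRB, and bound dye was read spectrophotometrically. GI50, TGI (0% growth) and LC50 (−50% growth) were taken versus control. Values are mean-graph midpoints (log10) per test.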
# Tumor Cell line [2] = assay: Tested for in vitro inhibitory activity against drug concentration causing 50% cell death inhibition in 56 human tumor cell lines derived from leukemia in test 1; log10 LC50; type: functional; conditions: read-out: Log LC50 (the source's name) (converted); in short: as §1
# Tumor Cell line [3] = assay: Tested for in vitro inhibitory activity against drug concentration causing 50% cell death inhibition in 56 human tumor cell lines derived from leukemia in test 9; log10 LC50; type: functional; conditions: read-out: Log LC50 (the source's name) (converted); in short: as §1
# Tumor Cell line [4] = assay: Tested for in vitro inhibitory activity against drug concentration causing 50% cell death inhibition in 56 human tumor cell lines derived from small cell lung cancer in test 3; log10 LC50; type: functional; conditions: read-out: Log LC50 (the source's name) (converted); in short: as §1
# Tumor Cell line [5] = assay: Tested for in vitro inhibitory activity against drug concentration causing 50% cell death inhibition in 56 human tumor cell lines derived from CNS cancer in test 5; log10 LC50; type: functional; conditions: read-out: Log LC50 (the source's name) (converted); in short: as §1
# Tumor Cell line [6] = assay: Tested for in vitro inhibitory activity against drug concentration causing 50% cell death inhibition in 56 human tumor cell lines derived from Non small cell lung cancer in test 2; log10 LC50; type: functional; conditions: read-out: Log LC50 (the source's name) (converted); in short: as §1
# Tumor Cell line [7] = assay: Tested for in vitro inhibitory activity against drug concentration causing 50% cell death inhibition in 56 human tumor cell lines derived from Ovarian cancer in test 7; log10 LC50; type: functional; conditions: read-out: Log LC50 (the source's name) (converted); in short: as §1
# Tumor Cell line [8] = assay: Tested for in vitro inhibitory activity against drug concentration causing 50% cell death inhibition in 56 human tumor cell lines derived from Renal cancer in test 8; log10 LC50; type: functional; conditions: read-out: Log LC50 (the source's name) (converted); in short: as §1
# Tumor Cell line [9] = assay: Tested for in vitro inhibitory activity against drug concentration causing 50% cell growth inhibition in 56 human tumor cell lines derived from Ovarian cancer in test 7; log10 GI50; type: functional; in short: as §1
# Tumor Cell line [10] = assay: Tested for in vitro inhibitory activity against drug concentration causing 50% cell growth inhibition in 56 human tumor cell lines derived from colon cancer in test 4; log10 GI50; type: functional; in short: as §1
# Tumor Cell line [11] = assay: Tested for in vitro inhibitory activity against drug concentration causing 50% cell growth inhibition in 56 human tumor cell lines derived from leukemia in test 1; log10 GI50; type: functional; in short: as §1
# Tumor Cell line [12] = assay: Tested for in vitro inhibitory activity against drug concentration causing 50% cell growth inhibition in 56 human tumor cell lines derived from renal cancer in test 8; log10 GI50; type: functional; in short: as §1
# Tumor Cell line [13] = assay: Tested for in vitro inhibitory activity against drug concentration causing 50% cell death inhibition in 56 human tumor cell lines derived from Melanoma in test 6; log10 LC50; type: functional; conditions: read-out: Log LC50 (the source's name) (converted); in short: as §1
# Tumor Cell line [14] = assay: Tested for in vitro inhibitory activity against drug concentration causing total cell growth inhibition in 56 human tumor cell lines derived from CNS cancer in test 5; log10 TGI50; type: functional; conditions: read-out: Log TGI (converted); in short: as §1
# Tumor Cell line [15] = assay: Tested for in vitro inhibitory activity against drug concentration causing total cell growth inhibition in 56 human tumor cell lines derived from Melanoma in test 6; log10 TGI50; type: functional; conditions: read-out: Log TGI (converted); in short: as §1
# Tumor Cell line [16] = assay: Tested for in vitro inhibitory activity against drug concentration causing total cell growth inhibition in 56 human tumor cell lines derived from Non small cell lung cancer in test 2; log10 TGI50; type: functional; conditions: read-out: Log TGI (converted); in short: as §1
# Tumor Cell line [17] = assay: Tested for in vitro inhibitory activity against drug concentration causing total cell growth inhibition in 56 human tumor cell lines derived from Renal cancer in test 8; log10 TGI50; type: functional; conditions: read-out: Log TGI (converted); in short: as §1
# Tumor Cell line [18] = assay: Tested for in vitro inhibitory activity against drug concentration causing total cell growth inhibition in 56 human tumor cell lines derived from leukemia in test 1; log10 TGI50; type: functional; conditions: read-out: Log TGI (converted); in short: as §1
# Tumor Cell line [19] = assay: Tested for in vitro inhibitory activity against drug concentration causing total cell growth inhibition in 56 human tumor cell lines derived from ovarian cancer in test 7; log10 TGI50; type: functional; conditions: read-out: Log TGI (converted); in short: as §1
# Tumor Cell line [20] = assay: Tested for in vitro inhibitory activity against drug concentration causing total cell growth inhibition in 56 human tumor cell lines derived from small-cell-lung cancer in test 3; log10 TGI50; type: functional; conditions: read-out: Log TGI (converted); in short: as §1
# Tumor Cell line [21] = assay: Tested for in vitro inhibitory activity against drug concentration causing 50% cell growth inhibition in 56 human tumor cell lines derived from CNS cancer in test 5; log10 GI50; type: functional; in short: as §1
# Tumor Cell line [22] = assay: Tested for in vitro inhibitory activity against drug concentration causing 50% cell growth inhibition in 56 human tumor cell lines derived from Melanoma in test 6; log10 GI50; type: functional; in short: as §1
# Homo sapiens = organism: Homo sapiens; assay: Tested for in vitro inhibitory activity against drug concentration causing 50% cell growth inhibition in 56 human tumor cell lines derived from Non-small-cell lung cancer in test 2; log10 GI50; type: functional; in short: as §1
# Tumor Cell line [23] = assay: Tested for in vitro inhibitory activity against drug concentration causing total cell growth inhibition in 56 human tumor cell lines derived from leukemia in test 9; log10 TGI50; type: functional; conditions: read-out: Log TGI (converted); in short: as §1
# Tumor Cell line [24] = assay: Tested for in vitro inhibitory activity against drug concentration causing 50% cell growth inhibition in 56 human tumor cell lines derived from small-cell-lung cancer in test 3; log10 GI50; type: functional; in short: as §1
# Tumor Cell line [25] = assay: Tested for in vitro inhibitory activity against drug concentration causing 50% cell growth inhibition in 56 human tumor cell lines derived from leukemia in test 9; log10 GI50; type: functional; in short: as §1
# Tumor Cell line [26] = assay: Tested for in vitro inhibitory activity against drug concentration causing total cell growth inhibition in 56 human tumor cell lines derived from colon cancer in test 4; type: functional; conditions: read-out: Log TGI (converted); in short: as §1
# Tumor Cell line [27] = assay: Tested for in vitro inhibitory activity against drug concentration causing 50% cell growth inhibition in 56 human tumor cell lines derived from leukemia; log10 GI50; type: functional
# In short: (§2)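 NCI screen: cells plated on day 0 (mostly 20 000 cells/well) and preincubated drug-free for 24 h. Drug then added at five 10-fold dilutions for 48 h. Cells were fixed in situ, stained with sulforhodamine B, and the solubilized bound dye read spectrophotometrically. GI50, the concentration giving 50% growth inhibition versus control, was taken from dose-response curves.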
# P388 = assay: Tested for in vitro inhibitory activity against drug concentration causing 50% cell growth inhibition in P388/ADR cell lines; log10 GI50; type: functional, Homo sapiens; conditions: Mus musculus; in short: as §2
compound,measurement,setting,value
COc1cc([C@@H]2c3cc4c(cc3[C@@H](Nc3ccc(F)cc3)[C@H]3COC(=O)[C@H]23)OCO4)cc(OC)c1O,CC50,Tumor Cell line [1],1000 nM
same,CC50,Tumor Cell line [2],61.7 µM
same,CC50,Tumor Cell line [3],61.7 µM
same,CC50,Tumor Cell line [4],61.7 µM
same,CC50,Tumor Cell line [5],63.1 µM
same,CC50,Tumor Cell line [6],66.1 µM
same,CC50,Tumor Cell line [7],79.4 µM
same,CC50,Tumor Cell line [8],1000 nM
same,GI50,Tumor Cell line [9],871 nM
same,GI50,Tumor Cell line [10],708 nM
same,GI50,Tumor Cell line [11],1100 nM
same,GI50,Tumor Cell line [12],646 nM
same,CC50,Tumor Cell line [13],1000 nM
same,TGI,Tumor Cell line [14],11 µM
same,TGI,Tumor Cell line [15],977 nM
same,TGI,Tumor Cell line [16],12.3 µM
same,TGI,Tumor Cell line [17],977 nM
same,TGI,Tumor Cell line [18],9.77 µM
same,TGI,Tumor Cell line [19],12 µM
same,TGI,Tumor Cell line [20],9.55 µM
same,GI50,Tumor Cell line [21],1350 nM
same,GI50,Tumor Cell line [22],661 nM
same,GI50,Homo sapiens,813 nM
same,TGI,Tumor Cell line [23],8.71 µM
same,GI50,Tumor Cell line [24],1410 nM
same,GI50,Tumor Cell line [25],813 nM
same,TGI,Tumor Cell line [26],1000 nM
COc1cc([C@@H]2c3cc4c(cc3[C@@H](O[C@@H]3O[C@@H]5CO[C@@H](C)O[C@H]5[C@H](O)[C@H]3O)[C@H]3COC(=O)[C@H]23)OCO4)cc(OC)c1O [ETOPOSIDE],GI50,Tumor Cell line [27],83.2 µM
same,GI50,P388,63.1 µM
